The text below walks through data of PMC8054679 (Analytical biochemistry, 2020).

Entries after “also recorded” stand apart in the source; their conditions may differ.

Test [1] relates to Hsp70-CHIP interaction (myc-LgBiT-IEEVD / SmBiT-CHIP-FLAG). It counts as cell-based. To be noted: for effect on NanoBiT luminescence, single dose: 5 μM, 6 hours, mean ± SD (n=3). In short, it runs like this: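 Stable reporter cells induced overnight with dox 100 μg/mL in 96-well plates. Peptides (DMSO-dissolved) given at 10 µM for 1 h; small-molecule inhibitors given at 5 µM for 6 h. Live-cell substrate added in Opti-Mem, 5 min dark at room temperature, then read at 500 ms integration. Uninduced background subtracted; normalized to DMSO control as percent; mean ± SD, n=3.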

In test [2] the test system is NanoBiT reporter components (myc-LgBiT-IEEVD, SmBiT-CHIP-FLAG). Kind of test: Western blot of lysate protein levels: NanoBiT reporter components. It counts as cell-based. To be noted: anti-myc or anti-FLAG. For orientation: Immunoblotting shows a protein as a band on a membrane.
The next test has as its system CHIP TPR domain. Conditions: cited from earlier work.
Test [3] has as its system dox-inducible NanoBiT reporter in NanoBiT cells. Kind of test: NanoBiT luminescence assay of dox-dependence and signal stability. The class given is cell-based. Conditions: dox 100 μg/mL, 24 hours. In short, it runs like this: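 HEK293 Flp-In T-REx cells electroporated with a bicistronic myc-LgBiT-IEEVD/SmBiT-CHIP-FLAG vector plus pOG44, selected with 100 µg/mL hygromycin, and cloned. Cells cultured in 96-well plates ±dox 100 μg/mL for 24 h. Live-cell furimazine substrate added in Opti-Mem, 5 min dark at room temperature, then read at 500 ms integration. Uninduced-cell background subtracted; mean ± SD, n=3.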

In a further test the test system is Hsp70. Kind of test: Western blot of lysate protein levels: Hsp70. The class given is cell-based. To be noted: compared to vehicle; western blot of treated NanoBiT cells. In short, it runs like this:
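Reporter cells dox-induced overnight, then given test compound for 6 h. Inputs denatured 5 min at 95 °C. Blots blocked 1 h, primary antibody 1:1000 overnight at 4 °C, secondary 1:10000 for 1 h.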

For the compound R9-LWWPD, the “reduction of NanoBiT luminescence” value in test [1] (10 μM peptide, 1 hour, normalized to DMSO control, n=3) is given as “approximately 40%”. Besides, in test [1] (10 μM, 1 hour, percent of DMSO control, n=3), the “effect on NanoBiT luminescence, peptides, single dose” value is “cell active inhibitor”. For the compound `CCn1c(=O)/c(=C2\Sc3cc(Cl)ccc3N2C)s/c1=C\c1scc[n+]1Cc1ccccc1.[Cl-]` [JG-98], in test [1] (percent of DMSO control), the “effect on NanoBiT luminescence, single dose” value is on record as “reduced luminescence”. The “stability/expression of NanoBiT reporter components” value in test [2] was “partially destabilized both components of the NanoBiT reporter”. In the case of Ac-LWWPD, the “efficacy in the NanoBiT assay” value in test [1] (discussion statement, peptide without CPP) is listed as “no efficacy”. In addition, the “affinity for CHIP in vitro” value in the test on CHIP TPR domain (in vitro, see Figure 1 (FP, adapted from ref 21)) is on record as “sub-micromolar affinity”. For `CCn1c(=O)/c(=C2\SCCN2C)s/c1=C\c1scc[n+]1Cc1ccccc1.[Cl-]` [JG-258], in test [1] (percent of DMSO control), the “effect on NanoBiT luminescence, single dose” value is “but not an inactive control, JG-258, reduced luminescence”.

Take `C[C@H]1c2cccc(O)c2C(=O)C2=C(O)[C@]3(O)C(=O)C(C(N)=O)=C(O)[C@@H](N(C)C)[C@@H]3[C@@H](O)[C@@H]21` [dox, doxycycline]: the “stability/expression of NanoBiT reporter components” value in test [2] is on record as “both reporter components were expressed in response to dox, with little background”. The same compound returned a luminescence with dox in test [3] (mean ± SD (n=3)) of 47300 ± 1270 RLU. Also, the “fold increase of luminescence compared to control without dox” value in test [3] (n=3) is 31 fold.

Regarding LWWPD, in the test on CHIP TPR domain (FP, peptide in vitro, fold better than IEEVD), the “binding to CHIP's purified TPR domain relative to IEEVD” value is reported as “at least 10 fold”. On to `CO[C@H]1/C=C\C=C(/C)C(=O)NC2=CC(=O)C(NCCN(C)C)=C(C[C@@H](C)C[C@H](OC)[C@H](O)[C@@H](C)/C=C(\C)[C@@H]1OC(N)=O)C2=O` [17-DMAG, 17-dimethylaminoethylamino-17-demethoxygeldanamycin], for which, in test [1] (percent of DMSO control), the “effect on NanoBiT luminescence, single dose” value is reported as “reduced the luminescence”. In the test on Hsp70, the “total abundance of Hsp70 in the lysate” value is listed as “increased the total abundance of Hsp70 in the lysate; also recorded: induces Hsp70 levels”.
